Bridge positions count the residues as written; N and C are the ends. Square brackets hold non-standard residues; d marks the D form. Peptide text beside a SMILES is read from it. * marks the point of attachment. NODAGA = O=C(O)CN1CCN(CC(=O)O)CCN(C(CCC(=O)*)C(=O)O)CC1; Nle = CCCC[C@H](N)C(=O)O
How the values were obtained:
MC1R = conditions: no reference given; cited from earlier work
[1] = biological target: MC1 receptor (B16/F10 melanoma cells) (Mus musculus, UniProt Q01727); assay: In vitro competitive receptor binding assay on B16/F10 melanoma cells
Chain of MC1 receptor (B16/F10 melanoma cells) (Q01727 whole entry): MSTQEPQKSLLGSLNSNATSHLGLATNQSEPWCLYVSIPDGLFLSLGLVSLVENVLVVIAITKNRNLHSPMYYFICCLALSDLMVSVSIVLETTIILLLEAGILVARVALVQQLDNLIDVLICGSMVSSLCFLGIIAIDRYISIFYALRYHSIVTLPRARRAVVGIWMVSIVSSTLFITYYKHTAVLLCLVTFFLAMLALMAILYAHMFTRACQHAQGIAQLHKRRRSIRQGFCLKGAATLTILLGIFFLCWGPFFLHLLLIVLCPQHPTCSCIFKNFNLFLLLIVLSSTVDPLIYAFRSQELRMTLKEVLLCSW
How it was run: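 Competitive displacement on intact B16/F10 cells (0.5×10^5/well, n = 3; assay run in triplicate): 2 h at 25 °C with ~30,000 cpm 125I-(Tyr2)-NDP-MSH plus 10−12 to 10−5 M test peptide in MEM binding medium (25 mM HEPES pH 7.4, 0.2% BSA, 0.3 mM 1,10-phenanthroline). Cells rinsed twice in ice-cold 0.2% BSA/PBS, lysed in 1 N NaOH 5 min, gamma-counted; IC50 by curve fit.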

Row | Compound | MC1R binding affinity (MC1R) | IC50 [1] [nM]
1 | [Nle^4, D-Phe^7]-α-MSH [NDP-MSH] | sub-nanomolar MC1R binding affinity | –
2 | CCCC[C@H](NC(=O)CNC(=O)CNC(=O)CCC(C(=O)O)N1CCN(CC(=O)O)CCN(CC(=O)O)CC1)C(=O)N[C@H]1CC(=O)NCCCC[C@@H](C(N)=O)NC(=O)[C@H](Cc2c[nH]c3ccccc23)NC(=O)[C@H](CCCNC(=N)N)NC(=O)[C@@H](Cc2ccccc2)NC(=O)[C@H](Cc2c[nH]cn2)NC1=O (stereo partly drawn) [NODAGA-GGNle-CycMSHhex, 1,4,7-triazacyclononane,1-gluteric acid-4,7-acetic acid-GlyGlyNle-c[Asp-His-DPhe-Arg-Trp-Lys]-CONH2] ({NODAGA}-GG[Nle]DH[dF]RWK-NH2; lactam 4-9) | – | 0.87 ± 0.12

Reference: publication PMC7704577 (Bioorganic & medicinal chemistry letters, 2020)
